Experimental data: ChEMBL document CHEMBL4049389, “Design, synthesis and biological evaluation of aminobenzyloxyarylamide derivatives as selective κ opioid receptor antagonists” (Eur J Med Chem, 2017)
Activity calls are given as the source filed them. No cut-off for these calls is given here.

Tests used:
Mus musculus [1] = assay: Anxiolytic activity in ICR mouse assessed as increase in time spent on open arms at 30 mg/kg, ip administered 30 mins prior to test measured for 5 mins by elevated plus maze test; format: functional, organism-based
Outline: (§1)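 Male ICR mice (18–22 g), 10 per group, adapted ≥1 h. Dosed i.p. with saline vehicle 30 min pretest. Maze elevated 50 cm; each mouse started on the central platform facing an open arm. Entries and time in open and closed arms were video-tracked over 5 min, expressed as OE/(CE+OE) and OT/(OT+CT); mean ± SEM.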

Mu-type opioid receptor [2] = biological target: T1, Mu-type opioid receptor (Homo sapiens, UniProt P35372); assay: Displacement of [3H]DAMGO from recombinant human mu-opioid receptor expressed in CHO cell membranes at 1 X 10^-5 M after 60 mins by liquid scintillation counting method relative to control
T1 sequence (P35372 whole entry): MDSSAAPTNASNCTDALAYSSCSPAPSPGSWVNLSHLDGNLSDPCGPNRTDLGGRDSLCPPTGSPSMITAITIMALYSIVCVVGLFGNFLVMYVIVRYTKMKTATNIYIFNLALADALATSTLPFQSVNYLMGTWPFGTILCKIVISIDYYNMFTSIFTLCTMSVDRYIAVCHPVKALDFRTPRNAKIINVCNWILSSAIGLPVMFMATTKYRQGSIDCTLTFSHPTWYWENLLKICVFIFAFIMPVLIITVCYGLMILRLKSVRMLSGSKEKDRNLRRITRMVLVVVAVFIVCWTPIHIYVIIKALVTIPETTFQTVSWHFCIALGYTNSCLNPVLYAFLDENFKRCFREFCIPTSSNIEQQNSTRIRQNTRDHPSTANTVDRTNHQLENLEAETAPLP
Outline: (§2)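 Single-concentration radioligand displacement in membranes from CHO (κ, μ) or HEK293 (δ) cells expressing human receptors. Radioligands were [3H]-U69,593, [3H]-DAMGO and [3H]-DPDPE, incubated in Tris-HCl at 25 °C for 60 min, filtered and counted by scintillation. Read-out was percent inhibition of specific binding; assays were done in duplicate.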

[3] = biological target: T2, Delta-type opioid receptor (Homo sapiens, UniProt P41143); assay: Displacement of [3H]DPDPE from recombinant human delta-opioid receptor expressed in HEK293 cell membranes at 1 X 10^-6 M after 60 mins by liquid scintillation counting method relative to control; outline: as §2
T2 sequence (P41143 whole entry): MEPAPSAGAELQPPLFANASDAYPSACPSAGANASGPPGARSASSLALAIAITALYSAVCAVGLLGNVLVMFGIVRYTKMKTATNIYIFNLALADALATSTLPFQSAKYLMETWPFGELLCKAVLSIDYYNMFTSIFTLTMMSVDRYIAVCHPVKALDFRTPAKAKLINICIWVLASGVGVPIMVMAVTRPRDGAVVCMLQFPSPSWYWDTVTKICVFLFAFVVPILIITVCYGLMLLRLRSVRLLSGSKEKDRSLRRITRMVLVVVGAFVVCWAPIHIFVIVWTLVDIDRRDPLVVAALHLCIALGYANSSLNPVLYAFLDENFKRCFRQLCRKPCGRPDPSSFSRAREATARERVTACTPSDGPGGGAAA

Homo sapiens [4] = species on record: Homo sapiens; assay: Selectivity ratio of Ki for displacement of [3H]DAMGO from recombinant human mu-opioid receptor expressed in CHO cell membranes to Ki for displacement of [3H]U69593 from recombinant human kappa-opioid receptor expressed in CHO cell membranes
Mu-type opioid receptor [5] = biological target: T1, Mu-type opioid receptor; assay: Displacement of [3H]DAMGO from recombinant human mu-opioid receptor expressed in CHO cell membranes after 60 mins by liquid scintillation counting method
Mu-type opioid receptor [6] = biological target: T1, Mu-type opioid receptor; assay: Antagonist activity at recombinant human mu-opioid receptor expressed in CHO cell membranes assessed as inhibition of DAMGO-induced [35S]GTPgammaS binding after 4 hrs by microbeta scintillation counting method; format: functional
Outline: (§3)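 Membranes from CHO cells (κ, μ) or HEK293 cells (δ) expressing human opioid receptors. Assay buffer was 20 mM HEPES pH 7.4, 5 mM MgCl2, 100 mM NaCl, 1 mM EDTA, 1 mM DTT with GDP. GTP-γ-35S was 0.5 nM final. Agonist at ~80% max stimulation: U69,593 300 nM (κ), DAMGO (μ), DPDPE 30 nM (δ). Read by WGA SPA, 11-point curves, four-parameter fit; mean ± SEM of ≥3 experiments.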

Mus musculus [7] = assay: Anxiolytic activity in ICR mouse assessed as increase in number of open arm entries at 30 mg/kg, ip administered 30 mins prior to test measured for 5 mins by elevated plus maze test; format: functional, organism-based; outline: as §1
Homo sapiens [8] = species on record: Homo sapiens; assay: Selectivity ratio of Ki for displacement of [3H]DPDPE from recombinant human delta-opioid receptor expressed in HEK293 cell membranes to Ki for displacement of [3H]U69593 from recombinant human kappa-opioid receptor expressed in CHO cell membranes
[9] = biological target: T2, Delta-type opioid receptor; assay: Displacement of [3H]DPDPE from recombinant human delta-opioid receptor expressed in HEK293 cell membranes at 1 X 10^-5 M after 60 mins by liquid scintillation counting method relative to control; outline: as §2
[10] = biological target: T3, Kappa-type opioid receptor (Homo sapiens, UniProt P41145); assay: Antagonist activity at recombinant human kappa-opioid receptor expressed in CHO cell membranes assessed as inhibition of U69593-induced [35S]GTPgammaS binding after 4 hrs by microbeta scintillation counting method; format: functional; outline: as §3
T3 sequence (P41145 whole entry): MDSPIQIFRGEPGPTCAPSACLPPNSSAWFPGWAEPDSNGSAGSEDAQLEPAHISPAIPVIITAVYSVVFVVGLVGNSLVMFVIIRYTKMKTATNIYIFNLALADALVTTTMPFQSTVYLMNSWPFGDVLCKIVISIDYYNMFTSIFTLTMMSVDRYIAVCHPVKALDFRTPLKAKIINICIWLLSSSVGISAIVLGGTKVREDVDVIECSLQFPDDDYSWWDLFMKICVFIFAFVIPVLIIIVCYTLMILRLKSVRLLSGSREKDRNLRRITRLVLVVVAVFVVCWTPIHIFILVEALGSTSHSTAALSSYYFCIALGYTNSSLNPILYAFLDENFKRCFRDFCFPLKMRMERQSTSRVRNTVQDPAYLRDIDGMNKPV

Mus musculus [11] = assay: Antidepressant-like activity in ICR mouse assessed as decrease in immobility time at 30 mg/kg, ip administered 30 mins prior to test measured for last 4 mins of 6 mins observation by forced swim test; format: functional, organism-based
Outline: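 Male ICR mice (20–25 g), 10 per group, adapted ≥15 min before testing. Dosed i.p. with saline vehicle 30 min pretest. Each mouse was placed in a cylinder 10 cm wide with water 6 cm deep at 25 °C for 6 min. Immobility was scored over the last 4 min; mean ± SEM.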

[12] = biological target: T3, Kappa-type opioid receptor; assay: Displacement of [3H]U69593 from recombinant human kappa-opioid receptor expressed in CHO cell membranes after 60 mins by liquid scintillation counting method
[13] = biological target: T2, Delta-type opioid receptor; assay: Antagonist activity at recombinant human delta-opioid receptor expressed in HEK293 cell membranes assessed as inhibition of DPDPE-induced [35S]GTPgammaS binding after 2 hrs by microbeta scintillation counting method; format: functional; outline: as §3
[14] = biological target: T2, Delta-type opioid receptor; assay: Displacement of [3H]DPDPE from recombinant human delta-opioid receptor expressed in HEK293 cell membranes after 60 mins by liquid scintillation counting method
Mu-type opioid receptor [15] = biological target: T1, Mu-type opioid receptor; assay: Displacement of [3H]DAMGO from recombinant human mu-opioid receptor expressed in CHO cell membranes at 1 X 10^-6 M after 60 mins by liquid scintillation counting method relative to control; outline: as §2
Homo sapiens [16] = species on record: Homo sapiens; assay: Selectivity ratio of IC50 for antagonist activity at recombinant human mu-opioid receptor expressed in CHO cell membranes assessed as inhibition of DAMGO-induced [35S]GTPgammaS binding to IC50 for antagonist activity at recombinant human kappa-opioid receptor expressed in CHO cell membranes assessed as inhibition of U69593-induced [35S]GTPgammaS binding; outline: as §3
Homo sapiens [17] = species on record: Homo sapiens; assay: Selectivity ratio of IC50 for antagonist activity at recombinant human delta-opioid receptor expressed in HEK293 cell membranes assessed as inhibition of DPDPE-induced [35S]GTPgammaS binding to IC50 for antagonist activity at recombinant human kappa-opioid receptor expressed in CHO cell membranes assessed as inhibition of U69593-induced [35S]GTPgammaS binding; outline: as §3
[18] = biological target: T3, Kappa-type opioid receptor; assay: Displacement of [3H]U69593 from recombinant human kappa-opioid receptor expressed in CHO cell membranes at 1 X 10^-6 M after 60 mins by liquid scintillation counting method relative to control; outline: as §2
[19] = biological target: T3, Kappa-type opioid receptor; assay: Displacement of [3H]U69593 from recombinant human kappa-opioid receptor expressed in CHO cell membranes at 1 X 10^-5 M after 60 mins by liquid scintillation counting method relative to control; outline: as §2
[20] = Oral bioavailability in rat at 10 mg/kg by LC-MS/MS analysis; format: ADME, organism-based; conditions: in vivo
[21] = Tmax in rat at 1 or 10 mg/kg, iv or po by LC-MS/MS analysis; format: ADME, organism-based; conditions: in vivo
[22] = Half life in rat at 1 or 10 mg/kg, iv or po by LC-MS/MS analysis; format: ADME, organism-based; conditions: in vivo

| SMILES | inhibition (Mu-type opioid receptor [2]) | inhibition [3] | Ki (Mu-type opioid receptor [5]) | inhibition [9] | Ki [12] | Ki [14] | inhibition (Mu-type opioid receptor [15]) | inhibition [18] | inhibition [19] | Ratio Ki (Homo sapiens [4]) | Ratio Ki (Homo sapiens [8]) | further results |
| --- | --- | --- | --- | --- | --- | --- | --- | --- | --- | --- | --- | --- |
| Cc1cc(C)cc(C2CCCN2Cc2ccc(Oc3ccc(C(N)=O)cc3F)cc2)c1 (racemic) | 93.6% | 45.5% | 0.0909 µM | 87.2% | 0.0119 µM | 0.0915 µM | 56.1% | 97% | 100% | 7.6 | 7.6 | Activity (Mus musculus [1]): Active; IC50 (Mu-type opioid receptor [6]): 0.0226 µM; Activity (Mus musculus [7]): Active; IC50 [10]: 0.00668 µM; Activity (Mus musculus [11]): Active; IC50 [13]: 0.0955 µM; Ratio IC50 (Homo sapiens [16]): 3.4; Ratio IC50 (Homo sapiens [17]): 14.3 |
| Cc1cc(C)cc(C2CCCN2Cc2ccc(Oc3ccc(C(N)=O)cc3)c(F)c2)c1 (stereo unspecified) | 95.3% | 45.5% | 0.0628 µM | 97.1% | 0.0294 µM | 0.267 µM | 71% | 98.8% | 100% | 2.13 | 9 | Activity (Mus musculus [11]): Active |
| Cc1cc(C)cc(C2CCCN2Cc2ccc(Oc3ccc(C(N)=O)cc3)c(Cl)c2)c1 (stereo unspecified) | 99.1% | 36.5% | 0.0323 µM | 87.5% | 0.0376 µM | 0.489 µM | 78.8% | 99.3% | 100% | 0.85 | 13 | – |
| Cc1cc(C)cc(C2CCCN2Cc2ccc(Oc3ccc(C(N)=O)cc3F)c(Cl)c2)c1 (stereo unspecified) | 94.2% | 54.1% | 0.22 µM | 92.4% | 0.0157 µM | 0.191 µM | 51.4% | 98.5% | 100% | 14 | 12.2 | Activity (Mus musculus [1]): Active; IC50 (Mu-type opioid receptor [6]): 0.144 µM; Activity (Mus musculus [7]): Active; IC50 [10]: 0.00932 µM; Activity (Mus musculus [11]): Active; IC50 [13]: 0.0158 µM; Ratio IC50 (Homo sapiens [16]): 15.5; Ratio IC50 (Homo sapiens [17]): 1.7 |
| Cc1cc(C)cc(C2CCCN2Cc2ccc(Oc3ccc(C(N)=O)cc3F)c(F)c2)c1 (stereo unspecified) | 96.8% | 37.4% | 0.0279 µM | 89.2% | 0.0427 µM | 0.429 µM | 73.4% | 95.8% | 98.7% | 0.65 | 10.1 | – |
| NC(=O)c1ccc(Oc2ccc(CN3CCCC3c3cccnc3)cc2)c2ccccc12 (stereo unspecified) | 52.2% | 0% | – | 0% | – | – | 11.3% | 5.1% | 12% | – | – | – |
| NC(=O)c1ccc(Oc2ccc(CN3CCCC3c3ccc(F)cc3)cc2)c2ccccc12 (stereo unspecified) | 0% | 0% | – | 0% | – | – | 0% | 13.8% | 39% | – | – | – |
| COc1ccc(C2CCCN2Cc2ccc(Oc3ccc(C(N)=O)c4ccccc34)cc2)cc1 (stereo unspecified) | 15% | 0% | > 10 µM | 9% | 4.6 µM | > 10 µM | 0% | 46.5% | 80.5% | > 2.2 | > 2.2 | – |
| Cc1cc(C)cc([C@@H]2CCCN2Cc2ccc(Oc3ccc(C(N)=O)cc3F)cc2)c1 [ATICAPRANT] | – | – | – | – | – | – | – | – | – | – | – | bioavailability [20]: 25%; Tmax [21]: 1 to 2 h; half-life [22]: 2 to 4 h |

The next lines start with results.

| inhibition (Mu-type opioid receptor [2]) | inhibition [3] | Ki (Mu-type opioid receptor [5]) | inhibition [9] | Ki [12] | Ki [14] | inhibition (Mu-type opioid receptor [15]) | inhibition [18] | inhibition [19] | SMILES | Ratio Ki (Homo sapiens [4]) | Ratio Ki (Homo sapiens [8]) | further results |
| --- | --- | --- | --- | --- | --- | --- | --- | --- | --- | --- | --- | --- |
| 0% | 0% | – | 2.9% | – | – | 0% | 13.9% | 34% | Cc1ccccc1C1CCCN1Cc1ccc(Oc2ccc(C(N)=O)c3ccccc23)cc1 (stereo unspecified) | – | – | – |
| 16.3% | 0% | > 10 µM | 0% | 1.74 µM | > 10 µM | 0% | 39.9% | 86.9% | Cc1cccc(C2CCCN2Cc2ccc(Oc3ccc(C(N)=O)c4ccccc34)cc2)c1 (stereo unspecified) | > 5.8 | > 5.8 | Activity (Mus musculus [1]): Active; Activity (Mus musculus [7]): Active; Activity (Mus musculus [11]): Active |
| 0% | 0% | – | 0% | – | – | 0% | 31.4% | 64.1% | NC(=O)c1ccc(Oc2ccc(CN3CCCC3c3cccc(Cl)c3)cc2)c2ccccc12 (stereo unspecified) | – | – | – |
| 0% | 0% | – | 0% | – | – | 0% | 12.2% | 23.7% | Cc1cc(C)cc(C2CCCN2Cc2ccc(Oc3ccc(C(N)=O)c4ccccc34)cc2)c1 (stereo unspecified) | – | – | – |
| 0% | 2.3% | – | 4% | – | – | 0% | 27.7% | 57.9% | NC(=O)c1ccc(Oc2ccc(CN3CCCC3c3cccc(F)c3)cc2)c2ccccc12 (stereo unspecified) | – | – | – |
